Laboratory results published in publication PMC6422681 (Science signaling, 2018).
Counter-ions that a name gives are not always drawn.

Key:
[1] = biological target: T1, CXCR4 (Homo sapiens, UniProt P61073); test: Transwell chemotaxis of Jurkat cells toward CXCL12; assay type: cell-based; conditions: Jurkat cells treated 1 hour with 80 μM dynasore, 30 nM CXCL12
[2] = biological target: T1, CXCR4; test: Flow cytometry of CXCR4 cell surface expression on Jurkat cells; assay type: cell-based
[3] = biological target: T1, CXCR4; test: Flow cytometry of CXCL12-stimulated CXCR4 endocytosis in Jurkat cells; assay type: cell-based; conditions: 30 nM CXCL12, antagonist 30 min before
How it was run: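 Jurkat cells (1×10^5), serum-starved 6 hours, got vehicle or antagonist 30 min before 30 nM CXCL12. At set times, washed three times in ice-cold PBS/1% BSA, stained 20 min with PE-anti-CXCR4 (4G10 or 12G5) or isotype controls, and fixed in 4% paraformaldehyde. Surface CXCR4 read by flow cytometry against CXCL12 alone. Means ± SD; three experiments in triplicate.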

[4] = tested on: CXCR4; test: PRESTO-Tango assay of BA2 recruitment to CXCR4; assay type: cell-based; conditions: HTLA cells, increasing CXCL12 with 1 μM AMD3100 or 10 μM X4-2-6, 1 hour, 37°C
How it was run: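 HTLA cells were lipofected with Tango plasmids. After one day they were plated on poly-L-lysine-coated wells and allowed to attach 4 h before treatment with CXCL12 plus vehicle or test compound. Read-out was luminescence after adding a 1:5 mix of Bright-Glo with HBSS/20 mM Hepes and incubating at room temperature.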

[5] = biological target: T1, CXCR4; test: CXCR4 phosphorylation assay; assay type: cell-based; conditions: Jurkat cells, 1 μM AMD3100 or 10 μM X4-2-6 for 30 min, then 30 nM CXCL12 for 30 min
[6] = tested on: ERK1/2; test: ERK1/2 phosphorylation assay; assay type: cell-based, human; conditions: Jurkat cells, 30 nM CXCL12, time points up to 30 min
[7] = tested on: Gαi; test: GTP loading of Gαi; assay type: cell-based, human; conditions: Jurkat cells
[8] = biological target: T1, CXCR4; test: cAMP concentration by ELISA in Jurkat cells; assay type: cell-based; conditions: 100 μM forskolin, 30 nM CXCL12
How it was run: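 Jurkat cells (5×10^6), serum-starved 6 hours in RPMI 1640 with penicillin-streptomycin and L-glutamine. Steps: 100 μM forskolin or vehicle 30 min; then vehicle or antagonists 30 min; then 30 nM CXCL12 30 min. cAMP measured in lysates by direct ELISA; relative change calculated. Means ± SD of three independent experiments, six replicates per condition.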

[9] = biological target: T1, CXCR4; conditions: Jurkat cells, 72 hours, fig. S1

T1 sequence (P61073 whole entry): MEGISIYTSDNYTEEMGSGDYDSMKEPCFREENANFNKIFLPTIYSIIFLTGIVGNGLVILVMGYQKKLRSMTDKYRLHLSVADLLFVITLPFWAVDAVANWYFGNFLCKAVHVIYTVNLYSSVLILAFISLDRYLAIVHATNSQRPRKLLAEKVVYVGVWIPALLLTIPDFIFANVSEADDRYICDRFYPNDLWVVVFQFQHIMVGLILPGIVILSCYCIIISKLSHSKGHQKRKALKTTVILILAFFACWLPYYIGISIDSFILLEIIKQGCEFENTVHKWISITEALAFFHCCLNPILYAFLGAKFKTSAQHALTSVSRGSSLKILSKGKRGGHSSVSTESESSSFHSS

potency of AMD3100 to inhibit chemotaxis after dynasore treatment [1]	CXCR4 cell surface expression after prolonged exposure ([2]; 72 hours, compared to vehicle-treated cells)	increase of CXCL12 EC50 for BA2 recruitment [4]	total CXCR4 protein amount [9]	CXCR4 cell surface expression after dynasore ([2]; 80 μM dynasore for 1 hour, antibody clone 4G10)	SMILES	CXCL12-mediated CXCR4 internalization (endocytosis) [3]	phosphorylation of Ser324/325 or Ser339 in the C terminus of CXCR4 [5]	pERK1/2 (Thr202/Tyr204) generation after CXCL12 [6]	amount of Gαi-GTP in CXCL12-treated cells [7]	cAMP amounts in forskolin and CXCL12 treated cells [8]
reduced potency	increased cell surface CXCR4 expression	more than 3500 fold	increased the total CXCR4 protein amount	–	c1cc(CN2CCCNCCNCCCNCC2)ccc1CN1CCCNCCNCCCNCC1 [AMD3100, AMD3100 octahydrochloride hydrate]	inhibited CXCL12-mediated receptor internalization	inhibited this posttranslational modification	inhibited both early and late peaks in pERK1/2 generation	reduced the amount of Gαi-GTP	returned cAMP amounts to those observed in cells treated with forskolin alone
–	–	–	–	–	Nn1cnc2scc(-c3ccc(Cc4ccccc4)cc3)c2c1=O [barbadin]	–	–	increased the early and late peaks in pERK1/2 abundance	–	–
–	–	–	–	increased CXCR4 cell surface expression	O=C(N/N=C/c1ccc(O)c(O)c1)c1cc2ccccc2cc1O [dynasore]	–	–	–	–	–
